Assay results collected from several papers.
Lines come from different studies, so protocols differ.
Target: Serine/threonine-protein kinase tousled-like 2 (TLK2, Homo sapiens, UniProt Q86UE8)

SMILES | effect on | method | concentration | remaining binding
c1cncc(-c2cccc(Nc3nccc(NC4CCCCC4)n3)c2)c1 | binding | competition with immobilised ligand | 10 µM | 100%
O=C(c1ccc(Nc2nccc(-c3cc4ccccc4s3)n2)cc1)N1CCC(N2CCCC2)CC1 | binding | competition with immobilised ligand | 1 µM | 15%
C[C@@H](c1ccc(-n2cnc3c(N)ncnc32)cc1)N1CCc2nn(C)c(Cc3ccccc3)c2C1=O | binding | competition with immobilised ligand | 0.1 µM | 99%
N[C@@H]1CCN(c2nccc(-c3cnn4ncccc34)n2)C1 | binding |  | 1 µM | 100%
COc1ncc2cc3ccccc3nc2c1C#N | cell-free assay | competition with immobilised ligand | 5 µM | 100%
CN(CCCC(F)(F)F)c1nccc(-c2cnn3ncccc23)n1 | binding |  | 1 µM | 100%
O=C(Nc1c[nH]nc1C(=O)NC1CCNCC1)c1cc(F)cc(F)c1 | binding | competition with immobilised ligand | 1 µM | 98%
O=C(c1ccc(Nc2ncc(Cl)c(-c3cc4ccccc4s3)n2)cc1)N1CCC(N2CCCC2)CC1 | binding | competition with immobilised ligand | 1 µM | 26%
F[C@@H]1CCN(c2nccc(-c3cnn4ncccc34)n2)C1 | binding |  | 1 µM | 100%
O=C(NCc1ncc(C(F)(F)F)cc1Cl)c1ccc2c(c1)C1(CCS(=O)(=O)CC1)[C@@H](C1CC1)N2S(=O)(=O)c1ccc(F)cc1 | cell-free assay | competition with immobilised ligand | 1 µM | 100%
COc1cnc(Nc2cccc(S(N)(=O)=O)c2)nc1N1CCN(c2ccccc2)C(=O)C1 | binding | competition with immobilised ligand | 1 µM | 100%
CCS(=O)(=O)c1cc2cc(C[C@](O)(CC(C)(C)c3ccc(F)cc3C(N)=O)C(F)(F)F)[nH]c2cn1 | cell-free assay | competition with immobilised ligand | 1 µM | 100%
C[C@H]1CCN(c2nccc(-c3cnn4ncccc34)n2)C1 | binding |  | 1 µM | 100%
Cc1nc(Cc2cccc(C(F)(F)F)c2)sc1-c1ccc(C(N)=O)nc1 | cell-free assay | competition with immobilised ligand | 1 µM | 82%
C=CC(=O)N1CCC(C(=O)NCC(=O)N2CCN(c3nc(-c4cnc(N)nc4C(F)F)nc(N4CCOCC4)n3)CC2)CC1 | binding | competition with immobilised ligand | 1 µM | 100%
O=C(N[C@H]1CCCCC/C=C\C2C[C@@]2(C(=O)O)NC(=O)[C@@H]2C[C@@H](Oc3ccncc3)CN2C1=O)OC1CCCC1 (stereo partly drawn) | cell-free assay | competition with immobilised ligand | 1 µM | 100%
CN(C)c1ncc(F)c(-c2cnn3ncccc23)n1 | binding |  | 1 µM | 100%
O=C(Nc1cccnn1)N1CCC(=Cc2cccc(Oc3ccc(C(F)(F)F)cn3)c2)CC1 | cell-free assay | competition with immobilised ligand | 1 µM | 100%
O=C(NCCCN1CCOCC1)c1ccc(Nc2nccc(-c3cc4ccccc4s3)n2)cc1 | binding | competition with immobilised ligand | 1 µM | 64%
O=C(N1CCS(=O)(=O)CC1)N1C[C@H](c2ccc(OC(F)(F)F)cc2)C[C@H](c2nc(C3CC3)no2)C1 | cell-free assay | competition with immobilised ligand | 1 µM | 100%
c1cnn2ncc(-c3ccnc(N4CCC45COC5)n3)c2c1 | binding |  | 1 µM | 100%
